Measured values taken from ChEMBL document CHEMBL4004857, “Synthesis and biological evaluation of novel pyrazolic chalcone derivatives as novel hepatocellular carcinoma therapeutics” (Eur J Med Chem, 2017).
The source made the active and inactive calls. The rule behind the calls is not given here.

Experiments:
[1] = test system: Huh-7; assay: Cytotoxicity against human HuH7 cells assessed as growth inhibition after 72 hrs by SRB assay; format: functional, cell-based; conditions: Huh-7, 72 h
Outline: (§1)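 Cells seeded at 2000–3000 per well and grown 24 h at 37C, then treated in triplicate with compounds dissolved in DMSO over a 40–0.3 range for 72 h. Cells were fixed with 10% TCA for 1 h, stained with 0.4% SRB in 1% acetic acid, washed with 1% acetic acid and air-dried. Bound dye was solubilized in 10 mM Tris base and read at 515 nm. % inhibition and IC50 were calculated against DMSO-only controls.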

[2] = test system: MCF7; assay: Cytotoxicity against human MCF7 cells assessed as growth inhibition after 72 hrs by SRB assay; format: functional, cell-based; conditions: MCF7, 72 h; outline: as §1
[3] = test system: HCT-116; assay: Cytotoxicity against human HCT116 cells assessed as growth inhibition after 72 hrs by SRB assay; format: functional, cell-based; conditions: HCT-116, 72 h; outline: as §1
[4] = species on record: Homo sapiens; assay: Inhibition of tubulin polymerization (unknown origin)
[5] = test system: HepG2; assay: Cytotoxicity against human HepG2 cells assessed as growth inhibition after 72 hrs by SRB assay; format: functional, cell-based; conditions: HepG2, 72 h; outline: as §1
[6] = test system: Mahlavu; assay: Cytotoxicity against human Mahlavu cells assessed as growth inhibition after 72 hrs by SRB assay; format: functional, cell-based; outline: as §1
[7] = test system: SNU-475; assay: Cytotoxicity against human SNU475 cells assessed as growth inhibition after 72 hrs by SRB assay; format: functional, cell-based; conditions: SNU-475, 72 h; outline: as §1
[8] = test system: MCF-12A; assay: Cytotoxicity against human MCF12A cells assessed as growth inhibition after 72 hrs by SRB assay; format: cell-based; outline: as §1
[9] = test system: MRC5; assay: Cytotoxicity against human MRC5 cells assessed as growth inhibition after 72 hrs by SRB assay; format: cell-based; conditions: Homo sapiens, MRC5, 72 h; read-out: IC50; outline: as §1
[10] = test system: Huh-7; assay: Growth inhibition of human HuH7 cells at cytotoxic IC100 measured every 10 mins for first 24 hrs and every 30 mins for remaining 48 hrs by RT-CES analysis; format: functional, cell-based
[11] = test system: HepG2; assay: Growth inhibition of human HepG2 cells at cytotoxic IC100 measured every 10 mins for first 24 hrs and every 30 mins for remaining 48 hrs by RT-CES analysis; format: functional, cell-based
[12] = test system: Mahlavu; assay: Growth inhibition of human Mahlavu cells at cytotoxic IC100 measured every 10 mins for first 24 hrs and every 30 mins for remaining 48 hrs by RT-CES analysis; format: functional, cell-based
[13] = test system: SNU-475; assay: Growth inhibition of human SNU475 cells at cytotoxic IC100 measured every 10 mins for first 24 hrs and every 30 mins for remaining 48 hrs by RT-CES analysis; format: functional, cell-based
[14] = test system: HepG2; assay: Induction of apoptosis in human HepG2 cells assessed as condensed nuclei at cytotoxic IC100 measured after 48 hrs by DAPI/Annexin-V-Fluos staining based fluorescent microscopic method; format: functional, cell-based
Outline: (§2)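 Cells on coverslips were treated after 24 h in culture and stained 48 h later with Annexin-V-Fluos plus DAPI nuclear stain. Cells were then examined by fluorescence microscopy for Annexin V-positive cells with condensed nuclei.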

[15] = test system: HepG2; assay: Induction of apoptosis in human HepG2 cells assessed as condensed nuclei at cytotoxic IC100 measured after 72 hrs by light microscopic method; format: functional, cell-based
[16] = test system: SNU-475; assay: Induction of apoptosis in human SNU475 cells assessed as condensed nuclei at cytotoxic IC100 measured after 72 hrs by light microscopic method; format: functional, cell-based
[17] = test system: SNU-475; assay: Induction of apoptosis in human SNU475 cells assessed as condensed nuclei at cytotoxic IC100 measured after 48 hrs by DAPI/Annexin-V-Fluos staining based fluorescent microscopic method; format: functional, cell-based; outline: as §2
[18] = test system: SNU-475; assay: Induction of apoptosis in human SNU475 cells assessed as PARP cleavage at cytotoxic IC100 measured after 24 hrs by Western blot method; format: functional, cell-based
[19] = test system: HepG2; assay: Induction of apoptosis in human HepG2 cells assessed as PARP cleavage at cytotoxic IC100 measured after 24 hrs by Western blot method; format: functional, cell-based
[20] = test system: HepG2; assay: Induction of apoptosis in human HepG2 cells assessed as accumulation at G2/M phase at cytotoxic IC100 measured after 48 hrs by propidium iodide staining based flow cytometry; format: functional, cell-based
Outline: (§3)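 After 24, 48 and 72 h, cells were fixed in ice-cold 70% ethanol for 3 h, stained with propidium iodide, and cell-cycle distribution was read on a MUSE Cell Analyzer.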

[21] = test system: HepG2; assay: Induction of apoptosis in human HepG2 cells assessed as accumulation at subG1 phase at cytotoxic IC100 measured after 72 hrs by propidium iodide staining based flow cytometry; format: functional, cell-based; outline: as §3
[22] = test system: SNU-475; assay: Induction of apoptosis in human SNU475 cells assessed as accumulation at G2/M phase at cytotoxic IC100 measured after 48 hrs by propidium iodide staining based flow cytometry; format: functional, cell-based; outline: as §3
[23] = test system: SNU-475; assay: Induction of apoptosis in human SNU475 cells assessed as accumulation at subG1 phase at cytotoxic IC100 measured after 72 hrs by propidium iodide staining based flow cytometry; format: functional, cell-based; outline: as §3
[24] = test system: HepG2; assay: Induction of apoptosis in human HepG2 cells assessed as decrease in CDK expression level at cytotoxic IC100 measured after 24 hrs by Western blot method; format: functional; design: scale not given: the % may be the effect or the level left
[25] = test system: SNU-475; assay: Induction of apoptosis in human SNU475 cells assessed as decrease in CDK expression level at cytotoxic IC100 measured after 24 hrs by Western blot method; format: functional, cell-based
[26] = target: G2/mitotic-specific cyclin-B1 (Homo sapiens) (UniProt P14635); assay: Inhibition of Cyclin B1 phosphorylation at Ser147 residue in human HepG2 cells at cytotoxic IC100 measured after 24 hrs by Western blot method; format: cell-based
Chain of G2/mitotic-specific cyclin-B1 (Homo sapiens) (P14635 whole entry): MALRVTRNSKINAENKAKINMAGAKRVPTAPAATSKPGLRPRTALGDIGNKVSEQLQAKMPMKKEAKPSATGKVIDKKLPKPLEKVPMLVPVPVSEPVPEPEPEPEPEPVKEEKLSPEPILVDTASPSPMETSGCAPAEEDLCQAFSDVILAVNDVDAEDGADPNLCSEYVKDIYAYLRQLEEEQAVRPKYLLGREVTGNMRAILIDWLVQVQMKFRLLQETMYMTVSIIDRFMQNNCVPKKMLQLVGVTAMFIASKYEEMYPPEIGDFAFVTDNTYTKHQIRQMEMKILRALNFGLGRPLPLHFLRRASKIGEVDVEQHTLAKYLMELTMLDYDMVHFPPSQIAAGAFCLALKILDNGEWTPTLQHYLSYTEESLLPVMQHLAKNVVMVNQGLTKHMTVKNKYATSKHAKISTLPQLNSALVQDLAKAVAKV

[27] = test system: HepG2; assay: Induction of apoptosis in human HepG2 cells assessed as decrease in cyclin B1 protein expression level at cytotoxic IC100 measured after 24 hrs by Western blot method; format: functional, cell-based
[28] = test system: HepG2; assay: Increase in p21 protein expression in human HepG2 cells at cytotoxic IC100 measured after 24 hrs by Western blot method relative to control; format: functional
[29] = test system: SNU-475; assay: Increase in p21 protein expression in human SNU475 cells at cytotoxic IC100 measured after 24 hrs by Western blot method relative to control; format: functional
[30] = target: T1, Retinoblastoma-associated protein (Homo sapiens) (UniProt P06400); assay: Inhibition of retinoblastoma phosphorylation in human HepG2 cells at cytotoxic IC100 measured after 24 hrs by Western blot method; format: cell-based
T1 sequence (whole entry): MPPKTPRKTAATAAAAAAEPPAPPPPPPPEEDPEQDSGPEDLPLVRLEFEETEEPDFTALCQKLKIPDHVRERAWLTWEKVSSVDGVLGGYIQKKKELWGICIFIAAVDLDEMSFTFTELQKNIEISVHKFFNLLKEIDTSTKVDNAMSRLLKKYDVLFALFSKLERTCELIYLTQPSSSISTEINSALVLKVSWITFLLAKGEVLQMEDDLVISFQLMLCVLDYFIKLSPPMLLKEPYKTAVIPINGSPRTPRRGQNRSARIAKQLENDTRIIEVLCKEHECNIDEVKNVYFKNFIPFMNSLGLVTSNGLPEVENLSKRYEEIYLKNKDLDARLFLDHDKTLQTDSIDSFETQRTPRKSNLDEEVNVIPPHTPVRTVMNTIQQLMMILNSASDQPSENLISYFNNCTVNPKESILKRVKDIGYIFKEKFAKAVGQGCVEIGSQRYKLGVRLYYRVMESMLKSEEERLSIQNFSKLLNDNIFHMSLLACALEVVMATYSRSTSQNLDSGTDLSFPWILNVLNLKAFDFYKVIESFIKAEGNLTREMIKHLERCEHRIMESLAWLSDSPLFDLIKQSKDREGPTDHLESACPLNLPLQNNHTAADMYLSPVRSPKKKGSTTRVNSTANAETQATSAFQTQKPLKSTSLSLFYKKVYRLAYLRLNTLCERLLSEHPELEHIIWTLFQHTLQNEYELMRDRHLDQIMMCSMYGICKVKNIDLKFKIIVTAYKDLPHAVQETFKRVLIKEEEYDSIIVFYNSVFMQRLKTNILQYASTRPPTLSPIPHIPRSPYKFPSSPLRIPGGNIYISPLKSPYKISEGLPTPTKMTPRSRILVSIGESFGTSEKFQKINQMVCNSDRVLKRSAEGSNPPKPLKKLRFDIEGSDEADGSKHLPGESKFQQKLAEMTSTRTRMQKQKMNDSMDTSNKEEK

[31] = target: T1, Retinoblastoma-associated protein (Homo sapiens); assay: Inhibition of retinoblastoma phosphorylation in human SNU475 cells at cytotoxic IC100 measured after 24 hrs by Western blot method; format: cell-based

inhibition [4]	Structure (SMILES)	IC50 [1] [µM]	IC50 [2] [µM]	IC50 [3] [µM]	IC50 [5] [µM]	IC50 [6] [µM]	IC50 [7] [µM]	IC50 [8] [µM]	IC50 [9] [µM]	growth inhibition (GI) [10]	growth inhibition (GI) [11]	growth inhibition (GI) [12]	growth inhibition (GI) [13]	Activity [14]	Activity [15]	Activity [16]	Activity [17]	Activity [18]	Activity [19]	Activity [20]	other results
inactive	COc1cc(OC)c(C(=O)/C=C/c2cn(-c3ccccc3)nc2-c2cccnc2)c(OC)c1	0.5	1	0.3	1.4	1.1	0.8	1.2	1.3	Active	Active	Active	Active	Active	Active	Active	Active	Active	Active	Active	Activity [21]: Active; Activity [22]: Active; Activity [23]: Active
inactive	COc1ccc(OC)c(C(=O)/C=C/c2cn(-c3ccccc3)nc2-c2ccncc2)c1	1.7	1.4	0.9	4.8	1.6	2	3	3.1	Active	Active	Active	Active	Active	Active	Active	Active	Active	Active	Active	Activity [21]: Active; Activity [22]: Active; Activity [23]: Active; Activity [24]: 50%; Activity [25]: Active; inhibition [26]: 50%; Activity [27]: Active; fold change (FC) [28]: 5 - 6; fold change (FC) [29]: 2; inhibition [30]: Active; inhibition [31]: Active
inactive	COc1ccc(OC)c(C(=O)/C=C/c2cn(-c3ccccc3)nc2-c2cccnc2)c1	1.3	1.5	1	3.4	2	1.9	2.4	2.7	Active	Active	Active	Active	Active	Active	Active	Active	Active	Active	Active	Activity [21]: Active; Activity [22]: Active; Activity [23]: Active; Activity [24]: 50%; Activity [25]: Active; inhibition [26]: 50%; Activity [27]: Active; fold change (FC) [28]: 5 - 6; fold change (FC) [29]: 2; inhibition [30]: Active; inhibition [31]: Active
